Measurements as given in ChEMBL document CHEMBL4219091, “Pharmacophore requirements for HIV-1 reverse transcriptase inhibitors that selectively "Freeze" the pre-translocated complex during the polymerization catalytic cycle” (Bioorg Med Chem, 2018).
Calls of active or inactive are those of the source. The rule behind the calls is not given here.

Legend:
[1] = target: T1, Human immunodeficiency virus type 1 reverse transcriptase (Human immunodeficiency virus 1, UniProt Q72547); assay: Inhibition of HIV1 reverse transcriptase p66/p51 polymerase using PPT57 DNA/Cy5-labeled PPT24 as template/primer preincubated for 10 mins followed by dNTP addition measured after 5 mins by bromophenol blue staining based phosphor imaging analysis
How it was run: (§1)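 Gel-based DNA synthesis: PPT57 DNA template (3-fold molar excess) heat-annealed to 50 nM 5'-Cy5-labeled PPT24 primer; 200 nM RT in 50 mM Tris-HCl pH 7.8, 50 mM NaCl, 6 mM MgCl2. Started with 0.5 mM each dNTP, 5 min, 12% denaturing gel.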

[2] = target: Human immunodeficiency virus type 1 reverse transcriptase (Human immunodeficiency virus 1) (UniProt Q72547); assay: (§2) Inhibition of HIV1 reverse transcriptase p66/p51 assessed as freezing of template-primer-enzyme complex at pretranslocated stage at 100 uM using 5'-radiolabeled PBS36c DNA/5'-TTCTGACTAAAAGGGTCTGAGGGAT-3 as template/primer preincubated for 10 mins followed by Fe2+ addition by site-specific foot printing assay
How it was run: (§3)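 Fe2+ chemical footprinting: 50 nM 5'-radiolabeled PBS36c DNA template annealed to 150 nM primer, incubated with 750 nM HIV-1 RT in 120 mM sodium cacodylate (pH 7), 20 mM NaCl, 6 mM MgCl2. Compound added at fixed or increasing concentrations, 10 min preincubation at 37 °C. Screening at fixed concentration, 10 µM or 100 µM depending on compound.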

[3] = target: T1, Human immunodeficiency virus type 1 reverse transcriptase; assay: Inhibition of HIV1 reverse transcriptase p66/p51 RNase H preincubated for 10 mins followed by PBS-22dpol/radiolabeled PBS-14r8d addition measured after 5 mins
How it was run: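 Inhibitors titrated up to 250 µM (≤5% final DMSO), 10 min preincubation at 37 °C before reaction start.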

[4] = target: Human immunodeficiency virus type 1 reverse transcriptase (Human immunodeficiency virus 1) (UniProt Q72547); assay: as §2, with “[…]” for “pretranslocated”, “10” for “100”; how it was run: as §3
[5] = target: Human immunodeficiency virus type 1 reverse transcriptase (Human immunodeficiency virus 1) (UniProt Q72547); assay: Inhibition of HIV1 reverse transcriptase p66/p51 assessed as freezing of template-primer-enzyme complex at pretranslocated stage using 5'-radiolabeled PBS36c DNA/5'-TTCTGACTAAAAGGGTCTGAGGGAT-3 as template/primer preincubated for 10 mins followed by Fe2+ addition by site-specific foot printing assay; how it was run: as §3
[6] = target: Human immunodeficiency virus type 1 reverse transcriptase (Human immunodeficiency virus 1) (UniProt Q72547); assay: Ratio of IC50 for HIV1 reverse transcriptase p66/p51 RNase H to IC50 for HIV1 reverse transcriptase p66/p51 polymerase
[7] = target: T1, Human immunodeficiency virus type 1 reverse transcriptase; assay: Inhibition of HIV1 reverse transcriptase p66/p51
How it was run: as §1, with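 “MgCl2. Inhibitor titrated up to 250 µM (≤5% final DMSO), 10 min preincubation at 37 °C.” for “MgCl2.”, “gel. IC50 from variable-slope curve fit, ≥3 independent determinations.” for “gel.”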

[8] = target: Human immunodeficiency virus type 1 reverse transcriptase (Human immunodeficiency virus 1, UniProt Q72547, K65R); assay: Inhibition of HIV1 reverse transcriptase p66/p51 polymerase K65R mutant using PPT57 DNA/Cy5-labeled PPT24 as template/primer preincubated for 10 mins followed by dNTP addition measured after 5 mins by bromophenol blue staining based phosphor imaging analysis
How it was run: (§4)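 Template/primer: Cy5-labelled PPT24 primer (50 nM) heat-annealed to a 3-fold molar excess of PPT57 DNA template. Incubated with 200 nM RT in 50 mM Tris-HCl pH 7.8, 50 mM NaCl, 6 mM MgCl2. Inhibitor titrated up to […], with at most 5% final DMSO. Pre-incubated 10 min at 37 °C. Started with 0.5 mM each dNTP, run 5 min, stopped with formamide dye. Products resolved on 12% denaturing PAGE and imaged. Normalized data fitted to a variable-slope log[inhibitor]–response curve to give IC50.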

[9] = tested on: Human immunodeficiency virus 1; assay: Ratio of IC50 for HIV1 reverse transcriptase p66/p51 polymerase M184V mutant to IC50 for HIV1 reverse transcriptase p66/p51 polymerase wild type
[10] = tested on: Human immunodeficiency virus 1; assay: Ratio of IC50 for HIV1 reverse transcriptase p66/p51 polymerase K65R mutant to IC50 for HIV1 reverse transcriptase p66/p51 polymerase wild type
[11] = target: Human immunodeficiency virus type 1 reverse transcriptase (Human immunodeficiency virus 1, UniProt Q72547, M184V); assay: Inhibition of HIV1 reverse transcriptase p66/p51 polymerase M184V mutant using PPT57 DNA/Cy5-labeled PPT24 as template/primer preincubated for 10 mins followed by dNTP addition measured after 5 mins by bromophenol blue staining based phosphor imaging analysis; how it was run: as §4
[12] = target: Human immunodeficiency virus type 1 reverse transcriptase (Human immunodeficiency virus 1, UniProt Q72547, E89K); assay: Inhibition of HIV1 reverse transcriptase p66/p51 polymerase E89K mutant using PPT57 DNA/Cy5-labeled PPT24 as template/primer preincubated for 10 mins followed by dNTP addition measured after 5 mins by bromophenol blue staining based phosphor imaging analysis; how it was run: as §4
[13] = tested on: Human immunodeficiency virus 1; assay: Ratio of IC50 for HIV1 reverse transcriptase p66/p51 polymerase E89K mutant to IC50 for HIV1 reverse transcriptase p66/p51 polymerase wild type

With `O=C(O)c1nc(-c2cccc(Cl)c2)nc(O)c1O` the IC50 [1] was 18 µM.

With `Nc1ncnc2c1ncn2CCc1nc(O)c(O)c(C(=O)O)n1` the IC50 [1] was 41 µM.

In the case of `O=C(O)c1nc(-c2ccccc2)nc(O)c1O`, the IC50 [1] is reported as greater than 100 µM.

`COc1ccc(-c2cnc3ncnc(NCc4nc(O)c(O)c(C(=O)O)n4)c3c2)cc1` was tested, and the “Active/not active call for freezing the pre-translocated complex” value [2] was “inactive”, the IC50 [1] was 25 µM and the IC50 [3] was 1.5 µM.

In the case of `O=C(O)c1nc(CNc2ncnc3ncc(Br)cc23)nc(O)c1O`, the “Active/not active call for freezing the pre-translocated complex” value [2] is reported as “inactive” and the IC50 [1] is reported as 49 µM.

`CSc1nc2ncnc(NCc3nc(O)c(O)c(C(=O)O)n3)c2cc1Br` gave an IC50 [1] greater than 100 µM.

For `O=C(O)c1nc(-c2cccc(Br)c2)nc(O)c1O`, the “Active/not active call for freezing the pre-translocated complex” value [2] was “Active” and the IC50 [1] was 14 µM.

For `Cn1c2ccccc2c2c1cc(C#N)c(=O)n2-c1ccc([N+](=O)[O-])cc1`, the inhibition [4] was “Active”.

`Cc1ccc(-c2nc(O)c(O)c(C(=O)O)n2)cc1Cl` was tested, and the inhibition [5] was “Dose-dependent effect”, the Ratio IC50 [6] was greater than 10 and the IC50 [1] was 1.6 µM. The IC50 [3] was 25 µM.

`Cc1cccc(-c2nc(O)c(O)c(C(=O)O)n2)c1` showed an IC50 [1] of 49 µM.

Work on `O=C(O)c1nc(-c2cccc(-c3ccc(F)c(F)c3)c2)nc(O)c1O` yielded an IC50 [1] greater than 100 µM.

For `COc1ccc(-c2cc3c(NCc4nc(O)c(O)c(C(=O)O)n4)ncnc3nc2SC)cc1`, the IC50 [1] was 62 µM and the IC50 [3] was 2 µM.

`O=C(O)c1nc(-c2cccs2)nc(O)c1O` showed an IC50 [1] of 46 µM.

Compound `Cc1noc(C)c1-c1ccc(-c2nc(O)c(O)c(C(=O)O)n2)cc1` has an IC50 [1] greater than 100 µM.

In the case of `CC(C)c1ccc(-c2nc(O)c(O)c(C(=O)O)n2)cc1`, the IC50 [1] is reported as 22 µM.

For `O=P(O)(O)C(Nc1cccc(Br)c1)P(=O)(O)O`, the “Active/not active call for freezing the pre-translocated complex” value [2] was “Active”.

For `O=C(Nc1ccc(-c2cccc(NC(P(=O)(O)O)P(=O)(O)O)c2)cc1)C1CC1`, the IC50 [7] was greater than 50 µM, the “Active/not active call for freezing the pre-translocated complex” value [2] was “inactive” and the IC50 [3] was 0.8 µM.

`O=C(O)c1nc(-c2ccc(Br)cc2)nc(O)c1O` showed an IC50 [1] of 2.8 µM.

`O=C(O)c1nc(CNc2ncnc3ncccc23)nc(O)c1O` was tested, and the IC50 [1] was 65 µM.

`Cc1ccc(-c2nc(O)c(O)c(C(=O)O)n2)cc1Br` was tested, and the IC50 [8] was 1.13 µM, the Ratio IC50 [9] was less than 2 and the inhibition [5] was “Dose-dependent effect”. For the same compound, the Ratio IC50 [6] was greater than 10, the Ratio IC50 [10] was less than 2 and the IC50 [11] was 2.79 µM. The IC50 [1] was 1.4 to 1.74 µM, the IC50 [12] was 4.63 µM and the IC50 [3] was 23 µM. For the same compound, the Ratio IC50 [13] was 2.7.

`Cc1ccc(-c2nc(O)c(O)c(C(=O)O)n2)cc1` was tested, and the IC50 [1] was 6.3 µM.

`O=C(O)c1nc(-c2cc(C(F)(F)F)cc(C(F)(F)F)c2)nc(O)c1O` was tested, and the “Active/not active call for freezing the pre-translocated complex” value [2] was “inactive” and the IC50 [1] was 20 µM.

`Nc1ncnc2c1ncn2Cc1nc(O)c(O)c(C(=O)O)n1` showed an IC50 [1] greater than 100 µM.

Compound `O=C(O)c1nc(Cc2ccc(Cl)cc2)nc(O)c1O` has an IC50 [1] of 97 µM.

With `COC(=O)c1nc(-c2ccc(C)c(Br)c2)nc(O)c1O` the IC50 [1] was greater than 100 µM.

In the case of `O=C(O)c1nc(-c2ccc(Cl)cc2)[nH]c(=O)c1O`, the IC50 [1] is reported as 4.5 µM.

With `CNC(=O)c1nc(-c2ccc(C)c(Br)c2)nc(O)c1O` the IC50 [1] was greater than 100 µM.
